Measurements gathered from unrelated publications.
Read-out: cell growth or viability

| SMILES | cell line | method | concentration | time | quantity | value |
| --- | --- | --- | --- | --- | --- | --- |
| C[C@H](Nc1ccc2c(c1)OCCn1cc(N3C(=O)OC[C@H]3C(F)F)nc1-2)C(N)=O | NCI-H596 | ATP luminescence |  | 5 days | EC50 | 0.0829 µM |
| c1ccc(Oc2ccc(Nc3c4c(nc5ccccc35)CCC4)cc2)cc1 | J774.1 | resazurin |  | 72 h | IC50 | 45.8 µM |
| OCn1ccnc1 | SH-SY5Y | MTT |  | 24 h | IC50 | 6.97 µM |
| [Cl-].[Li+] | CHO | MTT |  |  | IC50 | > 10000 µM |
| CCOc1ccc(Nc2c3c(nc4ccccc24)CCC3)cc1 | J774.1 | resazurin |  | 72 h | IC50 | 33.2 µM |
| Cc1nc(NC(=O)N2CCC[C@H]2C(N)=O)sc1-c1ccnc(C(C)(C)C(F)(F)F)c1 | NCI-H596 | ATP luminescence |  | 5 days | EC50 | 0.492 µM |
| CCOC(=O)c1cc(C)n(Cn2cnc3ccccc32)n1 | SH-SY5Y | MTT |  | 24 h | IC50 | 121 µM |
| CN1CCN(c2ccc(Nc3c4ccccc4nc4ccccc34)cc2)CC1 | PLC-PRF-5 | imaging |  | 72 h | IC50 | 3.2 µM |
| Cc1nc(Nc2ncc(C(=O)Nc3c(C)cccc3Cl)s2)cc(N2CC[C@H](O)C2)n1 | HuT78 | ATP luminescence | 10 µM | 72 h | inhibition | 7% |
| Cc1cnc(CNC(=O)c2c(=O)c3ccc(N4CCCN(C)CC4)nc3n3c2sc2ccccc23)cn1 | PLC-PRF-5 | imaging |  | 72 h | IC50 | 0.33 µM |
| Cc1cc(C)n(Cn2cnc3ccccc32)n1 | SH-SY5Y | MTT |  | 24 h | IC50 | 82.7 µM |
